Measured values reported in ChEMBL document CHEMBL4431362, “Identification of small molecule inhibitors of botulinum neurotoxin serotype E via footprint similarity” (Bioorg Med Chem, 2016).
Active and inactive are the calls of the source. The rule behind the calls is not given here. Square brackets hold non-standard residues; d marks the D form. Peptide text beside a SMILES is read from it. * marks the point of attachment. ξ: configuration not given here. Dnp = O=[N+]([O-])c1ccc(*)c([N+](=O)[O-])c1; ξDab = NCCC(N)C(=O)O

Tests used:
[1] = biological target: T1, Botulinum neurotoxin type A (Clostridium botulinum, UniProt P0DPI0); experiment: Inhibition of Clostridium botulinum BoNT/A light chain
[2] = biological target: T2, Botulinum neurotoxin type E (Clostridium botulinum) (UniProt Q00496); experiment: Inhibition of Clostridium botulinum BoNT/E light chain-mediated SNAP-25 cleavage assessed as reduction in residual activity using SNAP-Etide as substrate at 100 uM after 15 mins by micro plate reader method
T2 sequence (whole entry): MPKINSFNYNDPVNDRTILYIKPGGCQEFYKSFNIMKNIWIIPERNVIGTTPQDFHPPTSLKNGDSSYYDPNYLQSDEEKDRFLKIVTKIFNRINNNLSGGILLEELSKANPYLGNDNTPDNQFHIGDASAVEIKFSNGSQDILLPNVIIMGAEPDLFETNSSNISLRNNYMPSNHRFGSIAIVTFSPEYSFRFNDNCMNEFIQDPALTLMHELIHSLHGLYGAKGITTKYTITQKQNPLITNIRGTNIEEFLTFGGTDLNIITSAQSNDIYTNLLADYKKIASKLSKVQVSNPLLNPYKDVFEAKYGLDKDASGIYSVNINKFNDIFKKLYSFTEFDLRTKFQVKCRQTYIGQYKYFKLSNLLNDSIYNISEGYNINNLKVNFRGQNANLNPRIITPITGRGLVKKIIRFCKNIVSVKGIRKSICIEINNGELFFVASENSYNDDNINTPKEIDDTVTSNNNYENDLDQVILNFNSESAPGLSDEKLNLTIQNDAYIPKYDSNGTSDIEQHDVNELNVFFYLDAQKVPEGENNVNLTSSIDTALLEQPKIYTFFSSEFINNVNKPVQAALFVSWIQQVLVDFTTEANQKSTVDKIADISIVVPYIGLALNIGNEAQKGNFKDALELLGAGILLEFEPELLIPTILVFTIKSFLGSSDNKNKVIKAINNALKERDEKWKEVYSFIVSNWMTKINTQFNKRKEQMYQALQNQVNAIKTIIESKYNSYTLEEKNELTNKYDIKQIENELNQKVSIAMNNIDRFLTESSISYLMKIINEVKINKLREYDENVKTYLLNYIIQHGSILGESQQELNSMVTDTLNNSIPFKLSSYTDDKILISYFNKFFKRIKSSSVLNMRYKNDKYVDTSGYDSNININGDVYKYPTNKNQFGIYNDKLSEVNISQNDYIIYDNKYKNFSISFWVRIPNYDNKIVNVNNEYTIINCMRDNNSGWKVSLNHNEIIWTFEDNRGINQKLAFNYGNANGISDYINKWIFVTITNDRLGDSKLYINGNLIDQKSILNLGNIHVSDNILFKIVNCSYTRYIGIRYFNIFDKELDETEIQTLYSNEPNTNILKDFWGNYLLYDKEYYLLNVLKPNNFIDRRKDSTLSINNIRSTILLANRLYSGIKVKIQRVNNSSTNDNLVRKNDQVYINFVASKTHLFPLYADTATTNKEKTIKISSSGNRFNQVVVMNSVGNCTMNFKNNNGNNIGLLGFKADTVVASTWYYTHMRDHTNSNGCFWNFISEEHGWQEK
Method in brief: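 Compound was preincubated 15 min with 2.5 nM BoNT/E light chain in 20 mM Hepes pH 7.4 with 2 mM DTT (final DMSO ≤1%). Reaction was started with 10 µM SNAP-Etide at 37°C and read as fluorescence (ex 320/em 420 nm). Percent inhibition = [1 − (test initial velocity ÷ mean initial velocity of two DMSO controls)] × 100.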

[3] = biological target: T2, Botulinum neurotoxin type E (Clostridium botulinum); experiment: (§1) Inhibition of Clostridium botulinum BoNT/E light chain using GFP-tagged VAMP2/SNAP-25 (Ala128 to Gly206 residues) as substrate after 15 mins by GFP based micro plate reader method
Method in brief: (§2)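 Recombinant BoNT/E light chain (25 nM) in 20 mM Hepes pH 7.4 with 2 mM DTT, preincubated 15 min with compound, then added to streptavidin plates carrying an immobilised biotinylated AviTag–VAMP2/SNAP-25–GFP substrate. GFP release was followed at 37°C (ex 460/em 506 nm). Triplicates over a range of concentrations; IC50 came from a sigmoid fit with Hill slope fixed at 1. The ratio uses the reference inhibitor run under the same conditions.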

[4] = biological target: T1, Botulinum neurotoxin type A; experiment: Inhibition of protease activity of Clostridium botulinum BoNT/A using N(K)-acetyl)-SNKTRIDEANQRATKML-carboxamide as substrate
[5] = biological target: T2, Botulinum neurotoxin type E (Clostridium botulinum); experiment: Inhibition of Clostridium botulinum BoNT/E light chain using GFP-tagged VAMP2/SNAP-25 (Ala128 to Gly206 residues) as substrate at 100 uM after 15 mins by GFP based micro plate reader method
Method in brief: (§3)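 Immobilised biotinylated AviTag–VAMP2/SNAP-25(Ala128–Gly206)–GFP substrate on streptavidin plates. BoNT/E light chain (25 nM) in 20 mM Hepes pH 7.4 with 2 mM DTT was preincubated 15 min with compound before addition to the wells. Liberated GFP was read at 37°C (ex 460/em 506 nm). Percent inhibition at a single concentration, run in triplicate.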

[6] = biological target: T2, Botulinum neurotoxin type E (Clostridium botulinum); experiment: Inhibition of Clostridium botulinum BoNT/E light chain using GFP-tagged VAMP2/SNAP-25 (Ala128 to Gly206 residues) as substrate at 25 uM after 15 mins by GFP based micro plate reader method; method in brief: as §3
[7] = biological target: T2, Botulinum neurotoxin type E (Clostridium botulinum); experiment: Inhibition of Clostridium botulinum BoNT/E light chain using GFP-tagged VAMP2/SNAP-25 (Ala128 to Gly206 residues) as substrate at 12.5 uM after 15 mins by GFP based micro plate reader method; method in brief: as §3
[8] = biological target: T1, Botulinum neurotoxin type A; experiment: Inhibition of protease activity of Clostridium botulinum BoNT/A using SNAP-25 as substrate by FRET analysis
[9] = biological target: T3, Botulinum neurotoxin type E (Clostridium botulinum, UniProt Q00496); experiment: as §1; method in brief: as §2
T3 sequence (Q00496 whole entry): T2 sequence (whole entry)

[10] = biological target: T2, Botulinum neurotoxin type E (Clostridium botulinum); experiment: Potency index, ratio of IC50 for NSC-77053 to IC50 for test compound for inhibition of Clostridium botulinum BoNT/E light chain using GFP-tagged VAMP2/SNAP-25 (Ala128 to Gly206 residues) as substrate after 15 mins by GFP based micro plate reader method; method in brief: as §2

T1 sequence (P0DPI0 2-448 limits assumed): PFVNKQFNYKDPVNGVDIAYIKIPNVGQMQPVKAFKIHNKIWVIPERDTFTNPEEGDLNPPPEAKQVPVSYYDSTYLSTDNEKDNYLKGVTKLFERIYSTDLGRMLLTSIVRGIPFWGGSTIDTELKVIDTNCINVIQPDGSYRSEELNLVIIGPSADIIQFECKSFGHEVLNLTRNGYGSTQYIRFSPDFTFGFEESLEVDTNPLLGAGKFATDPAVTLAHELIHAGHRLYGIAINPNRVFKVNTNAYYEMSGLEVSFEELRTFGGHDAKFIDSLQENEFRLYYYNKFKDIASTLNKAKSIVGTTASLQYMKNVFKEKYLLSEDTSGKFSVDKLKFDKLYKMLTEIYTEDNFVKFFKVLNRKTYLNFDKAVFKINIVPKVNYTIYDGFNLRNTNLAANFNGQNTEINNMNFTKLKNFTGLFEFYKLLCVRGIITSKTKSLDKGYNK

N=C(N)NCCC[C@H](NC(=O)[C@@H](N)CCCNC(=N)N)C(=O)NCC(=O)N[C@@H](Cc1ccccc1)C(=O)O (H-RRGF-OH)
IC50 [1]: 0.9 µM

CC(=O)N/C(=C\c1c[nH]c2ccccc12)C(=O)N[C@@H](Cc1c[nH]c2ccccc12)C(=O)O (stereo in doubt)
inhibition [2]: 52%
inhibition [3]: inactive

H-CRATKML-OH
Ki [4]: 2 µM

Cc1cccc(NC(=O)[C@H](CC(C)C)NS(=O)(=O)c2ccc3oc(=O)n(C)c3c2)c1C
inhibition [5]: 77.5%
inhibition [6]: 62.5%
inhibition [7]: 52%

O=C(/C=C/c1ccc(Cl)cc1)NO
IC50 [8]: 15 µM

COc1ccc(CNC(=O)C(=O)N[C@@H](C)[C@H](c2cccs2)N2CCN(Cc3ccccc3)CC2)cc1
inhibition [2]: 47%
inhibition [3]: inactive

CC(=O)c1cccc(NC(=O)CSc2nnc(SCC(=O)Nc3cccc(C(C)=O)c3)s2)c1
inhibition [2]: 31%
inhibition [3]: inactive

Cc1ccc(NC(=O)N2CC(=O)N(CC(=O)NC[C@H]3CCCO3)c3ccccc32)cc1
inhibition [2]: 33%
inhibition [3]: inactive

CC[C@H](C)[C@H](NS(=O)(=O)c1ccc2oc(=O)n(C)c2c1)C(=O)Nc1cccc(C)c1C
IC50 [9]: 16 µM

COc1ccc(N(CC(=O)Nc2ccc(F)c(Cl)c2)S(=O)(=O)c2c(C)[nH]c(=O)[nH]c2=O)cc1
inhibition [2]: 41%
inhibition [3]: inactive

CCOc1ccc(NC(=O)CSc2nccn2-c2cccc(C(=O)Nc3ccccc3)c2)cc1
inhibition [2]: 40%
inhibition [3]: inactive

O=C(O)c1ccccc1C(=O)c1ccc2c(c1)Cc1ccccc1-2
IC50 [9]: 48.5 µM

Cc1cccc(NC(=O)[C@@H](CC(C)C)NS(=O)(=O)c2ccc3oc(=O)n(C)c3c2)c1C
inhibition [2]: 71%
inhibition [5]: 84%
inhibition [6]: 58%
inhibition [7]: 46.5%
IC50 [9]: 14.2 µM
Ratio IC50 [10]: 3

CCOc1ccc(OCC)c(NC(=O)CSc2cc(N3CCC(C(=O)NC4CC4)CC3)ncn2)c1
inhibition [2]: 25%
inhibition [3]: inactive

CSCC[C@H](NC(=O)C(CCN)NC(=O)[C@@H](NC(=O)[C@H](Cc1c[nH]c2ccccc12)NC(=O)[C@H](CCCNC(=N)N)NC(=O)C(N)CCNc1ccc([N+](=O)[O-])cc1[N+](=O)[O-])[C@@H](C)O)C(=O)N[C@@H](CC(C)C)C(=O)O (stereo partly specified) (H-[ξDab](Dnp)RWT[ξDab]ML-OH)
Ki [4]: 0.041 µM

Cc1cc(C)cc(N(CC(=O)Nc2ccc(C(F)(F)F)cc2)S(=O)(=O)c2c(C)nc(O)nc2O)c1
inhibition [2]: 42%
inhibition [3]: inactive
